E coli WT exp: growth inhibitors of wild-type E. coli, primary screen, strain BW25113, expanded library, OD600; AID 710, 2007; growth inhibition, % at 100 µM; OD600 absorbance; actives 0.15% (n = 98,000);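 active = growth inhibition above about 50% at one test dose, limit read from the data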;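 note: growth measured after 20 h incubation at 37 °C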
HePTP inh: inhibitors of human HePTP phosphatase, primary screen, biochemical, absorbance, leukemia target. inhibition, % at 20 µM. Tyrosine-protein phosphatase non-receptor type 7 (Homo sapiens), P35236. recombinant HePTP phosphatase activity, OD absorbance. actives 0.64% (n = 110,000). AID 521, 2006; in the data active = inhibition above about 50%;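 note: plate controls were vehicle for no effect and reference inhibitor for full effect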
PostGolgi yeast: phenotypic screen on post-Golgi transport, primary screen | post-Golgi transport phenotypic cell assay | actives 0.9% (n = 98,000) | inhibition, % at 10 µM;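 note: yeast cells grown in 1536-well plates; yeast grown about 18 h at 30C before absorbance read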
PLAP activator: PLAP enzyme activators, biochemical, luminescence, HTS | AID 696, 2007 | purified PLAP enzyme, luminescent substrate read-out; stronger effect = higher value | Alkaline phosphatase, placental type (Homo sapiens), P05187 | activation fold at 20 µM | actives 1.2% (n = 96,000); in the data active = activation fold above about 2
Target sequence (P05187 whole entry, looked up): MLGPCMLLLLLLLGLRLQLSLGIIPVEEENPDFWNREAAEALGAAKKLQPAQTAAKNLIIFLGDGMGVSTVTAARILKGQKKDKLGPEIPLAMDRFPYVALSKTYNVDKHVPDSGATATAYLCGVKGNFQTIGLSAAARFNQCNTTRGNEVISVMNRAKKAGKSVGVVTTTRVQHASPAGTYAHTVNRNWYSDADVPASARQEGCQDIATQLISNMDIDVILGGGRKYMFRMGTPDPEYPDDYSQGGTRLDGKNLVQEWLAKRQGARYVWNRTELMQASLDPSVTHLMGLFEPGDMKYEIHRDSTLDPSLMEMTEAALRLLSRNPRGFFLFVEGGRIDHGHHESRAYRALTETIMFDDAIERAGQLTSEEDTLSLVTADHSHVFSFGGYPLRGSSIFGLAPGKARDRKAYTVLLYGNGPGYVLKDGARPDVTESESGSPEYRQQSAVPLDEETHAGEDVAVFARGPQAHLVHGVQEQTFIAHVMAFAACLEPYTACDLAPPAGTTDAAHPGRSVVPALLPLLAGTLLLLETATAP
tolC growth inh: growth inhibitors of E. coli tolC mutant, primary screen, strain BW25113 ΔtolC::kan, 384-well; OD615; actives 2.2% (n = 65,000); AID 573, 2007; growth inhibition, % at 10 µM (by protocol);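 active = growth inhibition at or above a cutoff equal to the mean over every tested compound plus 3 SD, cut at about 60% in these data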;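 note: growth measured after 20 h incubation at 37 °C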
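Test system – E. coli BW25113 ΔtolC::kan, tolC deletion mutant strain · Detection – OD at 615 nm · Buffer or medium – LB with kanamycin 50 µg/mL · Times – 20 h compound exposure of bacteria at 37 °C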
PostGolgi ctrl: growth inhibition of yeast control strain, primary screen, counter-screen for post-Golgi transport modulator project; efflux-deficient yeast background strain, growth absorbance A615, 16 h; inhibition, % at 10 µM; actives 5% (n = 98,000)
Active calls of the source: *; / = not tested or not shown. Only some compounds are listed: those with a hit (about 5.4% of all), similar ones and a draw of the others. Cut-off read from the data, not from the text of the source, unless noted: active = inhibition above about 30%; inactive = the rest.

SMILES	E coli WT exp	HePTP inh	PostGolgi yeast	PLAP activator	tolC growth inh	PostGolgi ctrl
COc1ccc(Br)cc1C(=O)Nc1cccc(NC(=O)c2ccco2)c1	-12	6	3	1.2	36	49*
C/C=C(\C)CN1CCN(c2cc(C)ccc2C)CC1	2	8	-9	1.5	-9	6
CSc1ccc(/C=C2/SC(=O)N(CN3CCCCC3)C2=O)cc1	/	-20	/	/	/	/
CCNc1nc(NC(C)C)nc(N(C#N)C(C)C(=O)N(C)C)n1 (stereo not given)	9	3	-12	/	4	8
CC1CCc2c(sc(NC(=O)c3cccc(C(=O)O)c3)c2C(N)=O)C1 (stereo not given)	/	103*	/	/	/	/
CCOc1ccc(N(CC(=O)Nc2ccc(C)cc2)S(=O)(=O)c2c(C)noc2C)cc1	-7	1	-4	0.9	-14	12
COc1cccc(/C=C2\C(=O)NC(=O)N(c3ccc(Br)c(C)c3)C2=O)c1OC	/	-2	/	/	/	/
N#CC1=C(SCC(=O)NC23CC4CC(CC(C4)C2)C3)NC(=O)C(C#N)C12CCCCC2 (stereo not given)	-6	-10	-5	/	86*	6
CC(C)OC(=O)c1c(N)sc2c1CCCCC2	/	5	/	/	/	/
COC(=O)C1=C(C)NC(C)=C(C(=O)OC)C1c1cn(-c2ccccc2)nc1-c1ccco1	-5	-6	25	1.3	52	69*
CC(C)(C)C(=O)C(Cc1ccccc1Cl)n1cncn1 (stereo not given)	4	/	99*	1.3	/	94*
CCOC(=O)C1=C(C)N=c2s/c(=C\c3ccc([N+](=O)[O-])o3)c(=O)n2C1c1ccc(OC)cc1 (stereo not given)	/	52*	/	/	/	/
COc1ccccc1-c1c(C(F)(F)F)oc2cc(OC(=O)C(C)(C)C)ccc2c1=O	/	2	/	/	/	/
O=S(=O)(Nc1ncnc2sc3c(c12)CCC3)c1ccc(Cl)s1	-2	32	3	1.4	63*	21
Cc1cc(C)c(S(=O)(=O)NCCn2c(C)cc3ccccc32)c(C)c1	-9	/	-3	1.5	/	44*
Clc1ccc2nc(CN3CCCc4ccccc43)cn2c1	11	6	-5	1.6	61*	20
COc1cc(NC(=O)COc2ccc(C)cc2)cc(OC)c1	/	-5	/	/	/	/
O=C(Nc1ccc(Cl)cc1)N1CCCC1	15	5	-8	0.8	-14	-1
O=S(=O)(Nc1cccc(-c2nc3cc(Cl)ccc3o2)c1)c1ccccc1	/	-9	/	/	/	/
CCCCNC(=O)c1cc2n(n1)C(C(F)(F)F)CC(c1ccc(Cl)c(Cl)c1)N2 (stereo not given)	/	-8	/	/	/	/
O=C(Nc1nc(-c2cc(Cl)sc2Cl)cs1)c1cccs1	-12	-2	14	0.9	100*	14
Cc1ccc(-c2nc(N)c3c(-c4ccc(C)cc4)nn(C(C)(C)C)c3n2)cc1	-7	/	-14	1	/	1
CCOC(=O)C1=C(C)NC(=O)C(C(N)=O)C1c1ccccc1 (stereo not given)	1	-1	2	0.9	-13	33*
Cc1cccc(OCCn2cc(/C=C3/SC(=S)N(C)C3=O)c3ccccc32)c1	/	-2	/	/	/	/
O=C(O)/C=C/c1cccc(N2C(=O)C=CC2=O)c1	/	89*	/	/	/	/
SMILES	E coli WT exp	HePTP inh	PostGolgi yeast	PLAP activator	tolC growth inh	PostGolgi ctrl
CCCOc1cccc(C(=O)Nc2cc(NC(=O)c3ccco3)ccc2OC)c1	-14	3	-4	1.3	49	41*
CCOc1ccc(C(=O)Nc2ccc3oc(-c4ccccc4F)nc3c2)cc1Cl	/	3	/	/	/	/
c1coc(Cn2c(-c3ccco3)nc3ccccc32)c1	5	8	-12	0.9	30	7
COCCCn1c(SCc2cccc(C(F)(F)F)c2)nc2cc(OC)c(OC)cc2c1=N	10	/	15	1.3	/	42*
Cc1ccc(-n2ncnc2-c2cccc(Br)c2)cc1Cl	/	-4	/	/	/	/
O=C(c1cnccn1)N1CCN(S(=O)(=O)c2ccc3ccccc3c2)CC1	4	/	15	1.7	/	-4
Brc1ccccc1Cn1c(-c2cscn2)nc2ccccc21	-1	/	6	1	/	54*
Cc1cc(Cl)ccc1NC(=O)CSc1nnc(Cc2cccs2)n1Cc1ccco1	-7	9	0	1.1	75*	25
COc1nc(/C(N)=N/O)nc(N2CCCCC2)n1	8	5	-6	1.1	-15	0
O=c1/c(=C/c2ccccc2OCc2ccccc2F)sc2nc3ccccc3n12	/	-10	/	/	/	/
Cc1cc(C)n2nc(C(=O)Nc3nccs3)nc2n1	0	/	-3	1	/	6
CCOc1ccc(CN(CCO)CCO)cc1[N+](=O)[O-]	9	/	1	1	/	5
CCOC(=O)C1=C(CSCC(=O)OC)NC(=O)NC1c1cc(C)ccc1C (stereo not given)	0	/	-6	1.1	/	13
O=C(CSc1ncn(-c2ccccc2)n1)Nc1nccs1	-2	/	-4	0.9	/	10
COc1ccccc1NC(=O)N(CCN(C)C)Cc1cc2cc(C)ccc2[nH]c1=O	-7	5	2	2*	-3	-2
O=C(NCCc1ccc(Cl)cc1)C(=O)Nc1nccs1	/	1	/	/	/	/
COc1cccc(-c2nnc(NC(=O)c3cccc(F)c3)o2)c1	/	-2	/	/	100*	/
c1ccc(C(Sc2nc3ccccc3[nH]2)c2ccccc2)cc1	/	11	/	/	/	/
COc1ccc(NC(=O)C(C)Oc2ccc(Cl)cc2Cl)c(OC)c1 (stereo not given)	/	3	/	/	/	/
CC(=O)NC(Oc1ccc(C=Nc2c(C)n(C)n(-c3ccccc3)c2=O)cc1)C(Cl)(Cl)Cl (stereo not given)	/	-17	/	/	/	/
C=C(C)COc1ccc2c(C)c(CC(=O)OC)c(=O)oc2c1C	-3	-3	104*	0.9	50	109*
Clc1ccc(C2=Nn3c(nnc3-c3n[nH]c4c3CCC4)SC2)cc1Cl	11	5	14	/	99*	38*
CC(=O)C1=C(O)C(=O)N(CC2CCCO2)C1c1cccc(F)c1 (stereo not given)	/	8	/	/	/	/
Clc1cccc(Nc2ncnc3ccc(Br)cc23)c1	2	/	9	1.1	/	46*
CC(=O)c1cccc(NC(=O)CN(C2CCCCC2)S(C)(=O)=O)c1	4	-1	-5	1	-10	5
SMILES	E coli WT exp	HePTP inh	PostGolgi yeast	PLAP activator	tolC growth inh	PostGolgi ctrl
CN1C(=O)/C(=C2/SC(=S)N(CCC(=O)O)C2=O)c2cc(Br)ccc21	/	104*	/	/	/	/
CCOC(=O)c1cc2c(ccn2C)n1CC(=O)N1CCC(Cc2ccccc2)CC1	-32	3	18	1.7	30	27
O=C(COc1ccc(Cl)cc1Cl)NC(=S)N1CCCc2ccccc21	1	/	0	1.4	/	-3
CN(c1ccc(Cl)cc1)c1cc(=O)n(C)c2ccccc12	11	12	1	1.5	31	64*
Brc1ccc(CN2CCN(C3CCCCC3)CC2)cc1	/	0	/	/	/	/
O=C(Nc1cc2c(s1)CCCC2)c1ccccc1	/	2	/	/	/	/
